pIC50: −log10 of the molar value. ≈ marks a conversion by molar mass, not a printed value. Calls of active or inactive are those of the source. The calls are words filed in the database; no cut-off is given here.
Columns and labels:
[1] = target: Deoxycytidine kinase (Rattus norvegicus) (UniProt P48769); experiment: (§1) Irreversible inhibition of Walker 256 rat tumor deoxycytidine kinase by [3H]deoxycytidine binding assay
Procedure, shortened: (§2)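 Enzyme came from the 0–45% (NH4)2SO4 fraction of Walker 256 rat tumor, treated with 1 M HOAc. The assay contained [3H]deoxycytidine 0.025 mM, ATP 5 mM, MgCl2 5 mM and Tris pH 8.0 buffer 50 mM. Inhibitor was added in DMSO. Phosphorylated product was measured by adsorption to DEAE-cellulose filter disks. Inhibition was expressed as V0/V1, the uninhibited over the inhibited rate.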

Deoxycytidine kinase = Deoxycytidine kinase (Rattus norvegicus, UniProt P48769); experiment: as §1; conditions: read-out: I50; procedure, shortened: as §2
Deoxycytidine kinase, sequence (P48769 whole entry): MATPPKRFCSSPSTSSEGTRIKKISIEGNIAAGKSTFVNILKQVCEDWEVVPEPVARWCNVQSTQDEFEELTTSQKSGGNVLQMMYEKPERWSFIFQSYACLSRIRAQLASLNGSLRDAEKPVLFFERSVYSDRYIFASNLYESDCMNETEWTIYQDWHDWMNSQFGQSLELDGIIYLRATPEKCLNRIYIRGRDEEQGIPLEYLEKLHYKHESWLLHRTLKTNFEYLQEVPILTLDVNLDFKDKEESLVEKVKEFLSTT

[2] = target: Deoxycytidine kinase (Rattus norvegicus) (UniProt P48769); experiment: Irreversible inhibition of Walker 256 rat tumor deoxycytidine kinase assessed as ratio of V0/V1 by [3H]deoxycytidine binding assay; procedure, shortened: as §2
[3] = Maximum solubility of the compound; type: physicochemical

Deoxycytidine kinase (Rattus norvegicus), sequence (P48769 whole entry): as above

IC [1] | pIC50 (Deoxycytidine kinase) | Ratio [2] | inhibition [1] | solubility [3] | SMILES
4 mM | 2.55 | 2.8 |  |  | Nc1ccnc(SCc2ccccc2)n1
 |  |  | inactive |  | CCCCNc1cc(N)nc(=O)[nH]1
 |  |  | inactive |  | Nc1cc(OCc2ccccc2)[nH]c(=O)n1
 | 1.92 | 1.4 |  | 2500 µM (≈ 503 µg/mL) | Nc1ccn(Cc2ccccc2)c(=O)n1
 | 3.00 | 2 |  | 1000 µM (≈ 243 µg/mL) | Nc1ccn(CCCCc2ccccc2)c(=O)n1
10 mM | 2.15 | 3.6 |  |  | CCCCCOc1nccc(N)n1
 |  |  | inactive |  | Nc1cc(Nc2ccccc2)[nH]c(=O)n1
 |  |  | inactive |  | Oc1nccc(Nc2ccccc2)n1
 |  |  | inactive |  | CCCCCNc1cc[nH]c(=O)n1
5 mM | 2.30 | 2 |  |  | Nc1ccnc(Oc2ccc(Cl)cc2)n1
 | 2.70 | 1.5 |  | 1000 µM (≈ 261 µg/mL) | Nc1ccnc(SCCCOc2ccccc2)n1
5 mM |  | 1 |  |  | CCCOc1nccc(N)n1
 |  |  | inactive |  | CS(=O)(=O)c1nc(N)cc(OCc2ccccc2)n1
2.5 mM | 2.60 | 2 |  |  | Nc1ccn(CCCOc2ccccc2)c(=O)n1
 |  |  | inactive |  | Nc1cc(NCc2ccccc2)[nH]c(=O)n1
 | 3.30 | 2 |  | 500 µM (≈ 127 µg/mL) | Nc1ccnc(Sc2ccc3ccccc3c2)n1
 |  |  | inactive |  | COc1ccc(-c2c[nH]c(=O)nc2N)cc1

IC [1] | pIC50 (Deoxycytidine kinase) | Ratio [2] | inhibition [1] | solubility [3] | SMILES
 |  |  | inactive |  | Nc1nc(=O)[nH]cc1-c1ccc(Cl)c(Cl)c1
5 mM | 2.30 | 2 |  |  | CC(C)CCn1ccc(N)nc1=O
 | 3.00 | 2 |  | 1000 µM (≈ 252 µg/mL) | Nc1ccnc(SCc2ccc(Cl)cc2)n1
 |  |  | inactive |  | Nc1cc(OCc2ccccc2)ncn1
2.6 mM | 2.59 | 2 |  |  | CCCCCSc1nccc(N)n1
 |  |  | inactive |  | CSc1nc(N)cc(OCc2ccccc2)n1
5 mM |  | 1 |  |  | COCCOc1nccc(N)n1
5 mM | 1.92 | 1.4 |  |  | CCCn1ccc(N)nc1=O
 | 3.00 | 1.5 |  | 500 µM (≈ 130 µg/mL) | Nc1ccnc(SCCCCc2ccccc2)n1
10 mM |  | 1 |  |  | Nc1cc[nH]c(=O)n1
 |  |  | inactive |  | CC(=O)Nc1cc[nH]c(=O)n1
5 mM | 2.22 | 1.8 |  |  | Nc1ccn(CCOc2ccccc2)c(=O)n1
7.5 mM | 2.22 | 2.4 |  |  | Nc1ccnc(OCc2ccccc2)n1
 | 2.82 | 1.4 |  | 500 µM (≈ 119 µg/mL) | Nc1ccn(-c2cccc3ccccc23)c(=O)n1
 |  |  | inactive |  | O=c1nc(NCc2ccccc2)cc[nH]1
 | 3.00 | 1.5 |  | 250 µM (≈ 55.8 µg/mL) | CCCCCCCCOc1nccc(N)n1

SMILES | IC [1] | pIC50 (Deoxycytidine kinase) | Ratio [2] | inhibition [1] | solubility [3]
O=C(Nc1ccnc(=O)[nH]1)c1ccccc1 |  |  |  | inactive | 

Source: ChEMBL document CHEMBL3271948, “Irreversible enzyme inhibitors. 200. Active-site-directed inhibitors of deoxycytidine kinase” (J Med Chem, 1977)
